# Measurements reported in ChEMBL document CHEMBL1124174, “Substituted benzamides. 1. Potential nondopaminergic antagonists of chemotherapy-induced nausea and emesis” (J Med Chem, 1988).
# “And” between values parts separate entries of the source, which are not always exact repeats. Identical values can stand only once.
# Experiments:
# Mustela putorius furo [1] = assay: In vivo antagonism of cisplatin-induced emesis in ferret measured as emetic episodes, twice the dose of 3 mg/kg and in 3 ferrets; type: functional
# How it was run: (§1)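 Nonfasted castrated male Fitch ferrets (1–1.5 kg) had jugular catheters implanted ≥48 h earlier under anesthesia. Compounds or saline were given iv twice, 5 min before and 90 min after cisplatin (12 mg/kg iv; 12 mg/mL in warm 0.9% saline). Emesis was observed up to 4 h; events within 1 min counted as one episode. Results were given as mean emetic episodes and % protection versus a pooled historical/concurrent control. t test versus saline.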
# Mustela putorius furo [2] = assay: In vivo protection against cisplatin-induced emesis in ferret measured as emetic episodes for twice the dose of 0.1 mg/kg and in 3 ferrets; type: functional
# How it was run: (§2)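 Nonfasted castrated male Fitch ferrets (1–1.5 kg) carried jugular vein catheters implanted at least 48 h earlier under general anesthesia. Test compound or saline was given iv twice, 5 min before and 90 min after cisplatin (12 mg/kg iv; 12 mg/mL in warm saline). Emesis was watched for 4 h, with events within 1 min counted as one episode. % protection is relative to a pooled historical-plus-concurrent control, with t test versus saline.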
# [3] = molecular target: D(2) dopamine receptor (Rattus norvegicus) (UniProt P61169); assay: In vivo antagonism activity against D2 receptor was measured as stereotypy in rat when administered subcutaneously; type: functional, organism-based
# How it was run: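 Male Long Evans rats (275 g) were dosed sc in dilute aqueous HCl (pH 4.5-5.5) 30 min before apomorphine (1 mg/kg sc).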
# Canis familiaris [4] = assay: In vivo antagonism of cisplatin-induced emesis in dog measured as percentage protection for twice the dose of 0.1 mg/kg in 2 dogs; type: functional, Canis lupus familiaris
# How it was run: (§3)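 Nonfasted mature male or female beagles were dosed sc twice, 30 min before and 120 min after cisplatin (3 mg/kg iv; 3 mg/mL in warm 0.9% saline, used immediately). Emesis was observed up to 5 h; events within 2 min counted as one episode. Results were given as mean emetic episodes and % protection versus a dynamic control (historical and concurrent saline means pooled). t test versus saline.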
# Mustela putorius furo [5] = assay: In vivo protection against cisplatin-induced emesis in ferret measured as percentage protection for twice the dose of 2.7 mg/kg and in 0.1 ferrets; type: functional; settings: in the assay text read “in 3 ferrets” for “in 0.1 ferrets”; how it was run: as §2
# Mustela putorius furo [6] = assay: In vivo protection against cisplatin-induced emesis in ferret measured as percentage protection for twice the dose of 0.1 mg/kg and in 3 ferrets; type: functional; how it was run: as §2
# Mustela putorius furo [7] = assay: In vivo protection against cisplatin-induced emesis in ferret measured as p emetic episodes for twice the dose of 0.9 mg/kg and in 6 ferrets; type: functional; how it was run: as §2
# [8] = molecular target: D(2) dopamine receptor (Rattus norvegicus) (UniProt P61169); assay: In vivo antagonistic activity against dopamine D2 receptor was measured as catalepsy in rat when administered subcutaneously; type: functional, organism-based
# How it was run: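 Male Long Evans rats (275 g) received graded sc doses in dilute aqueous HCl (pH 4.5-5.5). They were observed 180 min for catalepsy, scored when the animal stayed stationary ≥15 s on a four-cork template.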
# Canis familiaris [9] = assay: In vivo antagonism of cisplatin-induced emesis in dog measured as emetic episodes, twice the dose of 0.1 mg/kg in 2 dogs; type: functional, Canis lupus familiaris; how it was run: as §3
# Canis familiaris [10] = assay: In vivo antagonism of cisplatin-induced emesis in dog measured as percentage protection for twice the dose of 1 mg/kg in 2 dogs; type: functional, Canis lupus familiaris; how it was run: as §3
# D(2) dopamine receptor = D(2) dopamine receptor (Rattus norvegicus, UniProt P61169); assay: In vitro antagonistic activity against Dopamine receptor D2 was evaluated for the inhibition of [3H]spiperone binding
# How it was run: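 Rat striatal membranes were prepared by differential centrifugation in 50 mM Tris pH 7.4 at 4 °C. Membrane protein (10 mg) was incubated 15 min at 37 °C with 0.1 nM [3H]spiperone and varying competitor concentrations. Buffer: 50 mM Tris HCl pH 7.5, 0.1% ascorbic acid, pargyline, 120 mM NaCl, 5 mM KCl, 2 mM CaCl2, 1 mM MgCl2. (+)-Butaclamol defined nonspecific binding. Bound ligand was collected by filtration and scintillation counted. IC50 by log-logit regression.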
# Mustela putorius furo [11] = assay: In vivo antagonism of cisplatin-induced emesis in ferret measured as emetic episodes, twice the dose of 0.1 mg/kg and in 3 ferrets; type: functional; how it was run: as §1
# Mustela putorius furo [12] = assay: In vivo protection against cisplatin-induced emesis in ferret measured as emetic episodes for twice the dose of 0.3 mg/kg and in 6 ferrets; type: functional; how it was run: as §2
# Mustela putorius furo [13] = assay: In vivo protection against cisplatin-induced emesis in ferret measured as percentage protection for twice the dose of 0.9 mg/kg and in 6 ferrets; type: functional; how it was run: as §2
# Mustela putorius furo [14] = assay: In vivo protection against cisplatin-induced emesis in ferret measured as emetic episodes for twice the dose of 2.7 mg/kg and in 3 ferrets; type: functional; how it was run: as §2
# Mustela putorius furo [15] = assay: In vivo antagonism of cisplatin-induced emesis in ferret measured as percentage protection for twice the dose of 3 mg/kg
# Canis familiaris [16] = assay: In vivo protection against cisplatin-induced emesis in dog measured as percentage protection twice the dose of 0.1 mg/kg and in 3 dogs
# Mustela putorius furo [17] = assay: In vivo antagonism of cisplatin-induced emesis in ferret measured as percentage protection for twice the dose of 3 mg/kg and […]; type: functional; how it was run: as §1
# Canis familiaris [18] = assay: In vivo protection against cisplatin-induced emesis in dog measured as emetic episodes for twice the dose of 0.9 mg/kg and in 3 […]; type: functional, Canis lupus familiaris
# Canis familiaris [19] = assay: cisplatin-induced emesis in dog was measured for when administered twice daily; settings: Canis lupus familiaris
# Canis familiaris [20] = assay: In vivo antagonism of cisplatin-induced emesis in dog measured as emetic episodes, twice the dose of 0.3 mg/kg in 2 dogs; type: functional, Canis lupus familiaris; how it was run: as §3
# Mustela putorius furo [21] = assay: Cisplatin-induced emesis in ferret measured as stereotypy […] when administered iv […] twice daily; type: functional
# Mustela putorius furo [22] = assay: In vivo protection against cisplatin-induced emesis in ferret measured as percentage protection for twice the dose of 0.3 mg/kg and in 6 ferrets; type: functional; how it was run: as §2
# Canis familiaris [23] = assay: In vivo protection against cisplatin-induced emesis in dog measured as percentage protection for twice the dose of 0.1 mg/kg and in 3 […]; type: functional, Canis lupus familiaris
# [24] = molecular target: D(2) dopamine receptor (Canis lupus familiaris) (UniProt Q9GJU1); assay: In vivo antagonism activity against dopamine D2 receptor was measured as emesis in dog when administered subcutaneously; type: functional, organism-based
# Canis familiaris [25] = assay: In vivo protection against cisplatin-induced emesis in dog measured as emetic episodes for twice the dose of 0.3 mg/kg and in 5 […]; type: functional, Canis lupus familiaris
# Canis familiaris [26] = assay: In vivo protection against cisplatin-induced emesis in dog measured as emetic episodes for twice the dose of 0.1 mg/kg and in 3 […]; type: functional, Canis lupus familiaris
# Canis familiaris [27] = assay: In vivo antagonism of cisplatin-induced emesis in dog measured as percentage protection for twice the dose of 0.3 mg/kg in 2 dogs; type: functional, Canis lupus familiaris; how it was run: as §3
# Mustela putorius furo [28] = assay: In vivo antagonism of cisplatin-induced emesis in ferret measured as emetic episodes, twice the dose of 0.3 mg/kg and in 3 ferrets; type: functional; how it was run: as §1
# Canis familiaris [29] = assay: In vivo antagonism of cisplatin-induced emesis in dog measured as emetic episodes, twice the dose of 1 mg/kg in 2 dogs; type: functional, Canis lupus familiaris; how it was run: as §3
# Mustela putorius furo [30] = assay: (§4) In vivo antagonism of cisplatin-induced emesis in ferret measured as percentage protection for twice the dose of 2.5 mg/kg in 5 ferrets; type: functional; how it was run: as §1
# Canis familiaris [31] = assay: Protection against cisplatin-induced emesis in dog measured as percentage protection for twice the dose of 0.8 mg/kg and in 3 dogs(1 protected); type: functional, Canis lupus familiaris
# Canis familiaris [32] = assay: (§5) In vivo antagonism of cisplatin-induced emesis in dog measured as emetic episodes, twice the dose of 0.2 mg/kg in 4 dogs; type: functional, Canis lupus familiaris; how it was run: as §3
# Canis familiaris [33] = assay: Protection against cisplatin-induced emesis in dog measured as percentage protection for twice the dose of 2.5 mg/kg and in 4 dogs(2 protected); type: functional, Canis lupus familiaris
# Mustela putorius furo [34] = assay: as §4; type: functional; how it was run: as §1; remark: listed apart in the source
# Mustela putorius furo [35] = assay: In vivo antagonism of cisplatin-induced emesis in ferret measured as emetic episodes, twice the dose of 0.8 mg/kg in 5 ferrets; type: functional; how it was run: as §1
# Canis familiaris [36] = assay: (§6) In vivo antagonism of cisplatin-induced emesis in dog measured as emetic episodes, twice the dose of 0.8 mg/kg in 3 dogs; type: functional, Canis lupus familiaris; how it was run: as §3
# Mustela putorius furo [37] = assay: In vivo antagonism of cisplatin-induced emesis in ferret measured as percentage protection for twice the dose of 0.8 mg/kg in 5 ferrets; type: functional; how it was run: as §1
# Canis familiaris [38] = assay: (§7) In vivo antagonism of cisplatin-induced emesis in dog measured as emetic episodes, twice the dose of 2.5 mg/kg in 4 dogs; type: functional, Canis lupus familiaris; how it was run: as §3
# Mustela putorius furo [39] = assay: In vivo antagonism of cisplatin-induced emesis in ferret measured as emetic episodes, twice the dose of 2.5 mg/kg in 5 ferrets; type: functional; how it was run: as §1
# Mustela putorius furo [40] = assay: In vivo antagonism of cisplatin-induced emesis in ferret measured as percentage protection for twice the dose of 0.2 mg/kg in 4 ferrets; type: functional; how it was run: as §1
# Mustela putorius furo [41] = assay: antagonism of cisplatin-induced emesis in ferret measured when administered intravenously twice daily; settings: iv
# Canis familiaris [42] = assay: […] cisplatin-induced emesis in dog was measured for as stereotypy when administered iv twice daily; type: functional; settings: Canis lupus familiaris
# Canis familiaris [43] = assay: Protection against cisplatin-induced emesis in dog measured as percentage protection for twice the dose of 0.2 mg/kg; type: functional, Canis lupus familiaris
# Mustela putorius furo [44] = assay: In vivo antagonism of cisplatin-induced emesis in ferret measured as emetic episodes, twice the dose of 0.2 mg/kg in 4 ferrets; type: functional; how it was run: as §1
# Canis familiaris [45] = assay: as §7; type: functional, Canis lupus familiaris; how it was run: as §3; remark: listed apart in the source
# Canis familiaris [46] = assay: In vivo antagonism of cisplatin-induced emesis in dog measured as percentage protection for twice the dose of 2.5 mg/kg in 4 dogs; type: functional, Canis lupus familiaris; how it was run: as §3
# Canis familiaris [47] = assay: In vivo antagonism of cisplatin-induced emesis in dog measured as percentage protection for twice the dose of 0.2 mg/kg in 4 dogs; type: functional, Canis lupus familiaris; how it was run: as §3
# Canis familiaris [48] = assay: In vivo antagonism of cisplatin-induced emesis in dog measured as percentage protection for twice the dose of 0.8 mg/kg in 3 dogs; type: functional, Canis lupus familiaris; how it was run: as §3
# Canis familiaris [49] = assay: as §5; type: functional, Canis lupus familiaris; how it was run: as §3; remark: listed apart in the source
# Canis familiaris [50] = assay: as §6; type: functional, Canis lupus familiaris; how it was run: as §3; remark: listed apart in the source
# Chain of D(2) dopamine receptor (Rattus norvegicus) (P61169 whole entry): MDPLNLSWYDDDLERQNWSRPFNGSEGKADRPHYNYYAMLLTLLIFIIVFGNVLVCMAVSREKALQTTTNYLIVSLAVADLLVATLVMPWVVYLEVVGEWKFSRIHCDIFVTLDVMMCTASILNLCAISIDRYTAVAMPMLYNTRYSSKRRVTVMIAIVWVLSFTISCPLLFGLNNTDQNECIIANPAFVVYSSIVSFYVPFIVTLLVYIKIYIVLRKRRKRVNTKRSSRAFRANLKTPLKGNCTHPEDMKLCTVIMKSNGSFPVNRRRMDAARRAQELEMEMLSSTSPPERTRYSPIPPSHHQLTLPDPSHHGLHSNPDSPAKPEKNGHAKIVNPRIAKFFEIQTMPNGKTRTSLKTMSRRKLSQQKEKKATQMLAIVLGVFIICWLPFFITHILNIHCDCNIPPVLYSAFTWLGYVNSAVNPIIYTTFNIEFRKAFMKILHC
# Chain of D(2) dopamine receptor (Canis lupus familiaris) (Q9GJU1 whole entry): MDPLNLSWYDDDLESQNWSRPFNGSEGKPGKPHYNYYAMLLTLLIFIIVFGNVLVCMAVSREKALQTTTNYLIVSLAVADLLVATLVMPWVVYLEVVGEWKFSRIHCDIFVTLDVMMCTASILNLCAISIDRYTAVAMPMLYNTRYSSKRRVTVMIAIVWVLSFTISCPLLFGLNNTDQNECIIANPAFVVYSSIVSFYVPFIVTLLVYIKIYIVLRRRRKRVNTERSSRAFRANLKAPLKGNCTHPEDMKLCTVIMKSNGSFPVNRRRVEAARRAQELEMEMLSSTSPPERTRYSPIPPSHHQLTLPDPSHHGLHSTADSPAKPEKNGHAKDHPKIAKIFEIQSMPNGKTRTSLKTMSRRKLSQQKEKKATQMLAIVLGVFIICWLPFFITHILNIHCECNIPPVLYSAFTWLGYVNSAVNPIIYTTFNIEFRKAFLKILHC
# Chain of D(2) dopamine receptor (P61169 whole entry): as the sequence (P61169 whole entry) above
smiles,measurement,setting,value
CCN(CC)CCNC(=O)c1cc(Cl)c(N)cc1OC(C)C(C)=O (centres undefined) [BATANOPRIDE],Emetic episodes,Mustela putorius furo [1],0.3
same,Emetic episodes,Mustela putorius furo [2],3.3
same,ED50,[3],> 40 mg/kg
same,Protection,Canis familiaris [4],60%
same,Protection,Mustela putorius furo [5],96%
same,Protection,Mustela putorius furo [6],53%
same,Emetic episodes,Mustela putorius furo [7],0.5
same,ED50,[8],> 40 mg/kg
same,Emetic episodes,Canis familiaris [9],0.5
same,Protection,Canis familiaris [10],96%
same,IC50,D(2) dopamine receptor,> 1000 nM
same,Emetic episodes,Mustela putorius furo [11],3.3
same,Emetic episodes,Mustela putorius furo [12],2.5
same,Protection,Mustela putorius furo [13],93%
same,Emetic episodes,Mustela putorius furo [14],0.3
same,Protection,Mustela putorius furo [15],90%
same,Protection,Canis familiaris [16],58%
same,Protection,Mustela putorius furo [17],96% and 54%
same,Emetic episodes,Canis familiaris [18],0
same,ED50,Canis familiaris [19],0.05 mg/kg
same,Emetic episodes,Canis familiaris [20],1.5
same,ED50,Mustela putorius furo [21],0.14 mg/kg
same,Protection,Mustela putorius furo [22],64%
same,Protection,Canis familiaris [23],86% and 100%
same,ED50,[24],> 3 mg/kg
same,Emetic episodes,Canis familiaris [25],1.6
same,Emetic episodes,Canis familiaris [26],5
same,Protection,Canis familiaris [27],87%
same,Emetic episodes,Mustela putorius furo [28],1
same,Emetic episodes,Canis familiaris [29],0.5
CCN(CC)CCNC(=O)c1cc(Cl)c(N)cc1OC [METOCLOPRAMIDE],Protection,Mustela putorius furo [30],91%
same,Protection,Canis familiaris [31],92%
same,Emetic episodes,Canis familiaris [32],5
same,ED50,[3],4 mg/kg
same,ED50,[8],26 mg/kg
same,Protection,Canis familiaris [33],92%
same,Protection,Mustela putorius furo [34],90%
same,Emetic episodes,Mustela putorius furo [35],2.4
same,Emetic episodes,Canis familiaris [36],1
same,Protection,Mustela putorius furo [37],73% and 66%
same,Emetic episodes,Canis familiaris [38],1
same,Emetic episodes,Mustela putorius furo [39],0.6
same,Protection,Mustela putorius furo [40],22% and 21%
same,ED50,Mustela putorius furo [41],0.53 mg/kg
same,ED50,Canis familiaris [42],0.18 mg/kg
same,Protection,Canis familiaris [43],58%
same,Emetic episodes,Mustela putorius furo [44],5.5
same,Emetic episodes,Canis familiaris [45],1
same,Protection,Canis familiaris [46],92%
same,Protection,Canis familiaris [47],58%
same,ED50,[24],0.36 mg/kg
same,Protection,Canis familiaris [48],92%
same,Emetic episodes,Canis familiaris [49],5
same,Emetic episodes,Canis familiaris [50],1
